Source: PubChem (several laboratories)
NLRP3 yeast inh: NALP3 inflammasome inhibitors in reconstituted yeast, primary screen, luminescence, uHTS | Yeast reconstituted NLRP3/ASC/caspase-1, beta-gal luminescence, 24 h | inhibition, % at 10 µM | hit rate 0.39% among 330,000 | AID 2825, 2010;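 active means inhibition of 50% or more; inactive means inhibition below 50%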;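 further: plate controls were induced DMSO wells for no effect and uninduced yeast grown without galactose for full effect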
ATG4B inh: ATG4B protease inhibitors, primary screen, biochemical, fluorescence, uHTS | Cysteine protease ATG4B (Homo sapiens), Q9Y4P1 | ATG4B cleavage of LC3-PLA2, NBD-HPC fluorescence, 1 h | inhibition, % at 8.33 µM | hit rate 0.51% among 340,000 | AID 504462, 2011; in the data active means inhibition above about 40%
Target sequence (Q9Y4P1 whole entry, looked up): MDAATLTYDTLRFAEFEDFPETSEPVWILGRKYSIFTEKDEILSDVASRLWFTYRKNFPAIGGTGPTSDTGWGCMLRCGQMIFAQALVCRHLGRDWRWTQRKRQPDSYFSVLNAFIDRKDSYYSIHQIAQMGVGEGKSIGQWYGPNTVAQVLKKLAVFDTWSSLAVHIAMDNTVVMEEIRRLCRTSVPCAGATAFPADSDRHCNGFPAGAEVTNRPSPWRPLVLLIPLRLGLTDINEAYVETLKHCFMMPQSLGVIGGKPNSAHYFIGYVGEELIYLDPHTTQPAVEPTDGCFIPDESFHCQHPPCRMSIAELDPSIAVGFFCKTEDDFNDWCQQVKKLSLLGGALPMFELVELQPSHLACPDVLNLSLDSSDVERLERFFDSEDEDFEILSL
ALR inh: inhibitors of human ALR sulfhydryl oxidase, primary screen, biochemical, H2O2 detection, HRP-luminol luminescence, single point. FAD-linked sulfhydryl oxidase ALR (Homo sapiens), P55789. purified ALR, DTT oxidation. inhibition, % (no concentration beside the values). hit rate 3.8% among 290,000. AID 485317, 2010;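 active means mean replicate inhibition above about 79%, with every replicate also reaching it, limit read from the data; inconclusive means only one of the two criteria met; inactive means mean below limit and not every replicate reaching it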
Target sequence (P55789 whole entry, looked up): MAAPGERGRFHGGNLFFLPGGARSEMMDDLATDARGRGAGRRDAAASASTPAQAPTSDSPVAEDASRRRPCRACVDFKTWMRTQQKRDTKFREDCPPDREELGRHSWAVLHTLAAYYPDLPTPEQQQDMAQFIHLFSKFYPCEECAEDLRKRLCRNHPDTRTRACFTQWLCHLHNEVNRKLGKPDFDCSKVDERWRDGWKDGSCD
UCH37 DUB inh: inhibitors of human UCH37 deubiquitinase, primary screen, biochemical, Ub-AMC cleavage, fluorescence; Ubiquitin carboxyl-terminal hydrolase isozyme L5 (Homo sapiens), Q9Y5K5; purified proteasome/UCH37; inhibition, % (concentration not given with the values); hit rate 0.33% among 330,000; AID 588478, 2011;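 active means mean inhibition over replicate wells above about 20%, limit read from the data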;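 further: 0% = compound-free wells with enzyme and 100% = wells lacking proteasome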
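Material: Human UCH37 enzyme supplied as purified proteasome complex | Schedule: 30 min compound-proteasome preincubation then 25 min substrate reaction, room temperature | Detection: AMC fluorescence from Ub-AMC cleavage, excitation 355 nm, emission 460 nm | Benchmarks: Wells without proteasome as full block, compound-free enzyme plus substrate as uninhibited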
NALP1 inh: NALP1 inflammasome inhibitors in reconstituted yeast, colorimetric, S. cerevisiae, triplicate retest. S. cerevisiae NALP1/ASC/caspase-1 growth, X-gal OD620, 72 h. inhibition, % at 10 µM. hit rate 0.61% among 280,000. AID 2071, 2009; in the data active means inhibition mostly above about 24%, no sharp cut-off; inactive means mostly below about 32%
Calb FLC: C. albicans growth inhibition with fluconazole, primary screen, CaCi-2 strain, Alamar Blue fluorescence | C. albicans CaCi-2 + fluconazole, 48 h | growth inhibition, % (test concentration not listed) | hit rate 0.57% among 300,000 | AID 1979, 2009;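 active means growth inhibition above about 58% in most replicates, limit read from the data, passing the limit was not always enough; inconclusive means exactly half the replicates above a set limit; inactive means most replicates below a set limit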;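 further: all wells also contain fluconazole at 8 µg/ml as a sub-toxic cotreatment; 0% = median of DMSO wells and 100% = median of geldanamycin control wells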
UCH37 reconfirm: retest of human UCH37 deubiquitinase inhibitors, confirmation, biochemical, Ub-AMC cleavage rate, fluorescence. shares compounds with UCH37 DUB inh. Proteasome-bound UCH37. inhibition, % at 20 µM. hit rate 27% among 480;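 active means average inhibition over replicates above about 50%, so the earlier screening hit is confirmed, limit read from the data; inactive means the rest, counted as false positives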;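 further: based on cleavage rate fitted by regression over a 30 min kinetic read; 0% = proteasome plus Ub-AMC and 100% = Ub-AMC without proteasome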
Starred values were filed as active, the others as inactive; ? = inconclusive; · = not tested or not shown. The list is not random: actives were taken first. Their share in the collection is about 4.8%.

SMILES	NLRP3 yeast inh	ATG4B inh	ALR inh	UCH37 DUB inh	NALP1 inh	Calb FLC	UCH37 reconfirm
COc1ccc(N(CC(=O)NN=Cc2ccc(OC3CSC3)cc2)S(=O)(=O)c2ccccc2)cc1	·	·	·	2	·	·	·
COC(=O)NN=Cc1ccc(-c2ccccc2Cl)o1	·	·	·	5	·	·	·
COc1ccc(C(C)=NNC(=O)CNC(=O)c2cccnc2)cc1	·	·	·	2	·	·	·
O=C(COC(=O)c1ccc([N+](=O)[O-])s1)NCc1ccc(F)cc1	18	-8	-30	65*	24	36	25
O=C(O)c1cccc(NC2=C(n3nnc4ccccc43)C(=O)c3ccccc3C2=O)c1	0	-8	-50	52*	·	-1	55*
Cn1c(Cl)c(C=NOC(=O)c2ccc(Cl)cc2)c2ccccc21	·	·	·	-2	·	·	·
O=c1[nH]c(=S)[nH]c2scc(-c3ccc(Br)cc3)c12	28	-5	-6	7	·	7	·
Cc1c(Cc2ccccc2)sc(N=Cc2c(O)ccc3ccccc23)c1C(N)=O	·	·	·	8	·	·	·
COC(=O)C/C=C/[C@@H](C)[C@@H](C=NOC[C@H]1O[C@H](c2ccccc2)C=C[C@@H]1Oc1ccc(OC)cc1)OC	·	·	·	3	·	·	·
COc1cc(CN2CC(=O)N(c3ccc(C)cc3)C2=S)cc(OC)c1OC	-1	-9	-1	2	13	-3	·
COc1ccc(C=NNC(=S)Nc2ccccc2)cc1COc1cccc(C)c1C	·	·	·	0	·	·	·
O=C(O)c1ccccc1NS(=O)(=O)c1ccc(NN=Cc2cccc(O)c2O)c([N+](=O)[O-])c1	·	·	·	32*	·	·	40
CC(=O)c1ccc(NC(=O)/C(=C\c2ccccc2)NC(=O)/C=C/c2ccccc2)cc1	5	-15	-10	1	1	22	·
CCc1sc(C(=O)Nc2ccc(NC(C)=O)cc2)cc1C	25	-3	1	-14	27	25	·
Cc1ccc(N2C(=O)[C@@H]3[C@H](C2=O)C2c4ccccc4C=CN2[C@@H]3C(=O)c2ccco2)c(C)c1 (some centres not stated)	-20	14	-21	28*	-12	-2	3
Cc1ccc(S(=O)(=O)NN=Cc2ccc(O)c(O)c2)cc1[N+](=O)[O-]	·	·	·	0	·	·	·
CCCCCc1ccc(OCCOCCn2c[n+](C)c3ccccc32)c(CCCCC)c1	·	17	·	33*	14	104*	57*
Cc1ccc(C(=O)NN=Cc2cc(Br)c(Br)o2)cn1	·	·	·	28*	·	·	13
CCC(C)(C)c1ccc(OCCCC[n+]2ccc(C)cc2)c(C(C)(C)CC)c1	-32	11	45	27*	6	94*	21
[O-][n+]1c2c(nn1-c1ccccc1)C(=NO)CCC2	·	·	·	1	·	·	·
Cc1c(N2C(=O)/C(=C\C3CC=CCC3)SC2=S)c(=O)n(-c2ccccc2)n1C (configuration not stated)	15	-2	·	4	12	11	·
COc1cccc(C2NC(CC(C)C)(C(=O)O)C3C(=O)N(Cc4ccccc4)C(=O)C23)c1O (configuration not stated)	3	-2	48	3	6	4	·
CC(C)NC(=O)/C(C#N)=C\c1ccc(N(C)C)o1	21	14	97*	37*	1	21	36
Cc1ccc(C)c(-n2nnnc2SCC(=O)NCCC2=CCCCC2)c1	-6	10	13	59*	31	3	47
COc1ccc(S(=O)(=O)N/N=C/c2ccc(OCCN3CCOCC3)c(OC)c2)cc1	2	-2	21	·	24	2	·
SMILES	NLRP3 yeast inh	ATG4B inh	ALR inh	UCH37 DUB inh	NALP1 inh	Calb FLC	UCH37 reconfirm
O=C(/C=C/c1ccccc1)NCC(=O)NN=Cc1ccco1	·	·	·	0	·	·	·
C=CCOc1ccc(C=NNc2ccc(S(=O)(=O)Nc3ccccc3C(=O)O)cc2[N+](=O)[O-])cc1OC	24	24	90*	86*	·	·	83*
CCOC(=O)/C(=C\C=C1/Sc2cc(OCC)c(OCC)cc2N1CC)C(C)=O	·	-53	93*	29*	35	-3	18
CC(=NNC(=O)C(C)Sc1ccccc1)c1ccc([N+](=O)[O-])cc1 (configuration not stated)	·	·	·	5	·	·	·
CCC(=O)Nc1ccc(C(=O)NN=Cc2cc(Br)c(OC)cc2OC)cc1	·	·	·	0	·	·	·
COc1cc(CC(=O)Nc2ccccc2N2CCCCC2)cc(OC)c1OC	6	-1	0	-1	8	21	·
COc1ccc(C=Nn2cnn(Cc3ccccc3Cl)c2=S)cc1OC	·	·	·	4	·	·	·
NS(=O)(=O)c1ccc(NC(=O)COC(=O)c2ccc([N+](=O)[O-])s2)cc1	10	-7	-28	69*	14	2	-9
CCCCCc1ccc(OCCC[n+]2ccccc2)c(CCCCC)c1	8	8	-20	30*	17	67	36
O=C(O)c1ccc(NC2=C(N3CCOCC3)C(=O)c3ccccc3C2=O)cc1	7	1	-60	34*	12	17	18
CC(=NNC(=O)c1[nH]c2c([N+](=O)[O-])cc(C)cc2c1-c1ccccc1)c1cccnc1	·	·	·	1	·	·	·
O=C(NC1(O)C(=O)c2ccccc2C1=O)c1c(Cl)cccc1Cl	12	-8	9	80*	·	-6	52*
O=C(NCCNC(=O)c1ccccn1)c1ccc(Cl)cc1	-3	-7	2	4	-2	2	·
CC1=NC(=O)C(N=Nc2ccccc2)N1c1ccccc1 (configuration not stated)	12	-6	-14	0	-86	-15	·
C=C(C)C1CCC(C)=C1CC(C)(C)C=Nn1cnnc1 (configuration not stated)	·	·	·	42*	·	·	58*
Cc1ccc2cc(C=NNC(=O)c3ccccc3[N+](=O)[O-])c(Cl)nc2c1	·	·	·	4	·	·	·
CC(=O)N(C1=C(N)C(=O)c2ccccc2C1=O)C(C)C	36	-4	·	26*	19	37	20
CC(=O)c1ccc(NC2=C(N3CCOCC3)C(=O)c3ccccc3C2=O)cc1	15	-19	33	32*	4	15	51*
CC1CN(C(=NS(=O)(=O)c2ccccc2)c2ccccc2)CC(C)O1 (configuration not stated)	·	·	·	-1	·	·	·
CN(Cc1ccccc1)C(=O)c1cccc(NC(=O)Cc2ccc([N+](=O)[O-])cc2)c1	12	-8	-6	41*	·	·	9
Cc1cccnc1NC(=S)Nc1ccc(F)cc1F	34	-2	-6	3	7	-10	·
CC(=O)NNc1nc(-c2ccc(NC(C)=O)cc2)cs1	-6	-4	99*	37*	20	7	-22
